The values that follow come from ChEMBL document CHEMBL3286173, “Graphite catalyzed solvent free synthesis of dihydropyrimidin-2(1H)-ones/thiones and their antidiabetic activity” (Bioorg Med Chem Lett, 2014).

Assay [1] concerns the target T1, Pancreatic alpha-amylase (Sus scrofa) (UniProt P00690).
T1 sequence (whole entry): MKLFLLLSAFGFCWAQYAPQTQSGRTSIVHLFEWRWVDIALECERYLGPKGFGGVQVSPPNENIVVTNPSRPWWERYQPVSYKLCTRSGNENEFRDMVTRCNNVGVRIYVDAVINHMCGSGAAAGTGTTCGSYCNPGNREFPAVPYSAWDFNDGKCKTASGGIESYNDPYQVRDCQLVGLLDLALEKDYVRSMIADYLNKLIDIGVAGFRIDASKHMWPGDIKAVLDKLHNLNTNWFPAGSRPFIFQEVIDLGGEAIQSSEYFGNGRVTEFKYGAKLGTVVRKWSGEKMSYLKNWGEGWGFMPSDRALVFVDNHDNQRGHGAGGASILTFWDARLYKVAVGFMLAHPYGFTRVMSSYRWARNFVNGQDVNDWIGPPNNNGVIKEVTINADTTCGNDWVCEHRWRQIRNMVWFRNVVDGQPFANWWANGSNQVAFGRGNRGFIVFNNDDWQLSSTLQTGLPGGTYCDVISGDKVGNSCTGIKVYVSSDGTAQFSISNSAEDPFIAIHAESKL
The assay is described as follows: Inhibition pig alpha-amylase at 50 to 300 ug/ml pretreated for 30 mins followed by addition of 1% starch for 10 mins by spectrometer. The procedure, abridged:
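PBS containing 1% starch was then added for 10 min at 37°C. The reaction was stopped with DNSA in a boiling bath for 10 min, and OD was read at 540 nm against a 0.2% maltose reference. Acarbose was the positive control. Runs were in triplicate with SD, giving % inhibition relative to an uninhibited control.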

The target of assay [2] is T1, Pancreatic alpha-amylase (Sus scrofa). The assay can be described thus: Inhibition pig alpha-amylase at 300 ug/ml pretreated for 30 mins followed by addition of 1% starch for 10 mins by spectrometer. The procedure, abridged: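 Porcine pancreatic α-amylase (1.28 mg in 25 ml PBS) was preincubated with compounds in methanol (50, 150 or 300 µg/ml) at 37°C for 30 min. PBS containing 1% starch was then added for 10 min at 37°C. The reaction was stopped with DNSA in a boiling bath for 10 min, and OD was read at 540 nm against a 0.2% maltose reference. Acarbose was the positive control. Runs were in triplicate with SD, giving % inhibition relative to an uninhibited control.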

Assay [3] has the same target. The note with it: 100 mg/ml.

`CCOC(=O)C1=C(C)NC(=S)NC1c1ccc(OC)cc1` (configuration not stated): the inhibition (usually the change of the read-out against control, counted positive when it falls) in assay [1] is 66.5%. Take `CCOC(=O)C1=C(C)NC(=S)NC1c1ccccc1` (configuration not stated): the inhibition in assay [2] is 97.2%. `CCOC(=O)C1=C(C)NC(=O)NC1c1ccccc1F` (configuration not stated): the inhibition in assay [1] worked out at 0%. For `CCOC(=O)C1=C(C)NC(=O)NC1c1cccc([N+](=O)[O-])c1` (configuration not stated), the inhibition in assay [1] came to 26.5%.

For the compound `CCOC(=O)C1=C(C)NC(=O)NC1c1ccc([N+](=O)[O-])cc1` (configuration not stated), the inhibition in assay [1] amounted to 0%. Still for that read-out and setting: with `CCOC(=O)C1=C(C)NC(=O)NC1c1ccc(F)cc1` (configuration not stated) the figure was 63.8%. On to `C[C@H]1O[C@H](O[C@H]2[C@H](O)[C@@H](O)[C@@H](O[C@H]3[C@H](O)[C@@H](O)C(O)O[C@@H]3CO)O[C@@H]2CO)[C@H](O)[C@@H](O)[C@@H]1N[C@H]1C=C(CO)[C@@H](O)[C@H](O)[C@H]1O` (some centres not stated), for which, in assay [3], the inhibition was found to be 100%. Consider `CCOC(=O)C1=C(C)NC(=O)NC1c1ccccc1` (configuration not stated), for which the inhibition in assay [1] came out at 0%. `CCOC(=O)C1=C(C)NC(=O)NC1c1ccc(OC)cc1` (configuration not stated): in assay [1], the inhibition stood at 0%. Same read-out and setting: the value for `CCOC(=O)C1=C(C)NC(=S)NC1c1cccc(OC)c1` (configuration not stated) was 0%; that for `CCOC(=O)C1=C(C)NC(=O)NC1c1ccc2c(c1)OCO2` (configuration not stated) was 0%; that for `CCOC(=O)C1=C(C)NC(=S)N[C@H]1c1cccc(O)c1` was 0%.
